Measured values from different studies.
Target: Serine/threonine-protein kinase LATS1 (LATS1, Homo sapiens, UniProt O95835)
Sequence (O95835 1-1130, as in one of the studies): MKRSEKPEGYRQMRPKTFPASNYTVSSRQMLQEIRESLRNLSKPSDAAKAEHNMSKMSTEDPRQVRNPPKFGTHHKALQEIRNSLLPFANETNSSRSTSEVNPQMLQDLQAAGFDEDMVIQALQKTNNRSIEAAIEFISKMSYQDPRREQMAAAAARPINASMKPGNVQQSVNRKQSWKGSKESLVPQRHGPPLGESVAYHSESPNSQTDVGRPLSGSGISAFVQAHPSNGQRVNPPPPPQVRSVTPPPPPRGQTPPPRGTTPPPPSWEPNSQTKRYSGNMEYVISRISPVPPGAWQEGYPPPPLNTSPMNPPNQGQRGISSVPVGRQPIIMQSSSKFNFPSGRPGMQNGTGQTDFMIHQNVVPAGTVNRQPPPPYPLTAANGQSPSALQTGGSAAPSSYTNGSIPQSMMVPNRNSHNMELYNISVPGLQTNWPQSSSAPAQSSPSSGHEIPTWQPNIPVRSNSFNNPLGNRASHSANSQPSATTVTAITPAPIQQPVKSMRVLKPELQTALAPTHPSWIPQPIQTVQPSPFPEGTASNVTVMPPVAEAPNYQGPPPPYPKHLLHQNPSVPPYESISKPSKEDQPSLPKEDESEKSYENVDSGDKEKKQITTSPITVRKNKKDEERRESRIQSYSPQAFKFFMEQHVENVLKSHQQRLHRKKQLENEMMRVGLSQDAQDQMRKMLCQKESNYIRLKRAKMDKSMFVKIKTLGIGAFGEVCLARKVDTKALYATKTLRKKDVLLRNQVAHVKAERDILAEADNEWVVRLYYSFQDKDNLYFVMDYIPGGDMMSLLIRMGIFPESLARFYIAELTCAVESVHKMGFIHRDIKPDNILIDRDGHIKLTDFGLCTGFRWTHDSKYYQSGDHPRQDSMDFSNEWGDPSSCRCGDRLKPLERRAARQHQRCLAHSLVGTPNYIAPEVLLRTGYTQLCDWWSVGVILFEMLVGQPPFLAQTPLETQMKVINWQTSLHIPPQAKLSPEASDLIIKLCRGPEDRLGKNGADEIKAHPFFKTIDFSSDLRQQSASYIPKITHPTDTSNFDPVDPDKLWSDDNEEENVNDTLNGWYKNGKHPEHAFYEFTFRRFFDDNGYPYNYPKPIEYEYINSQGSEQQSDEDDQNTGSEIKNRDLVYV

Structure (SMILES)	effect on	method	concentration	remaining binding
N[C@H]1CCN(c2nccc(-c3cnn4ncccc34)n2)C1	binding		1 µM	100%
C=CC(=O)N1CCC(C(=O)NCC(=O)N2CCN(c3nc(-c4cnc(N)nc4C(F)F)nc(N4CCOCC4)n3)CC2)CC1	binding	competition with immobilised ligand	1 µM	100%
CCCCN(CCCC)C(=O)CN1C[C@@H](c2cc(OC)c3c(c2)OCO3)[C@H](C(=O)O)[C@H]1CC(C)(C)CCC	cell-free assay	competition with immobilised ligand	1 µM	75.2%
CNC(=O)[C@@H]1CC[C@@H](n2c(-c3ccc4cnccc4c3)nc3ccc(C(=O)NCc4cccc(C(N)=O)c4)cc32)C1	binding	competition with immobilised ligand	1 µM	100%
CN(c1nccc(-c2cnn3ncccc23)n1)C1CC1	binding		1 µM	82%
O=C(NCCCN1CCOCC1)c1ccc(Nc2nccc(-c3cc4ccccc4s3)n2)cc1	binding	competition with immobilised ligand	1 µM	100%
N#Cc1ccc(Nc2ccc3[nH]c(=O)[nH]c3c2)c(Cl)c1	cell-free assay	competition with immobilised ligand	1 µM	76%
CCN1CCN(Cc2ccc(C(=O)Nc3ccc(C)c(Oc4ccc5c(c4)CC(=O)N5)c3)cc2C(F)(F)F)CC1	binding	competition with immobilised ligand	1 µM	94%
CCOCCn1cc(C(=O)Nc2ccc(-n3nc(-c4cccnc4)cc3C(F)(F)F)cn2)ccc1=O	cell-free assay	competition with immobilised ligand	1 µM	69%
c1cncc(-c2cccc(Nc3nccc(NC4CCCCC4)n3)c2)c1	binding	competition with immobilised ligand	10 µM	19%
CN(C)c1ncc(F)c(-c2cnn3ncccc23)n1	binding		1 µM	100%
O=C(c1ccc(Nc2ncc(Cl)c(-c3cc4ccccc4s3)n2)cc1)N1CCC(N2CCCC2)CC1	binding	competition with immobilised ligand	1 µM	60%
C[C@@H]1CCN(c2nccc(-c3cnn4ncccc34)n2)C1	binding		1 µM	100%
COc1cc(-c2cn(C3CCc4c(F)cccc4N(CC(F)(F)F)C3=O)nn2)ccc1-n1cnc(C)c1 (stereo not drawn)	cell-free assay	competition with immobilised ligand	1 µM	93%
CN(C)c1nccc(-c2cnc3ncccn23)n1	binding		1 µM	100%
CN(C)c1ncnc(-c2ccc3nc(Nc4cc(CN5CCN(C(=O)CC(F)(F)F)CC5)ccn4)[nH]c3c2)c1Cl	cell-free assay	competition with immobilised ligand	1 µM	95%
O=C(NCC1CCOCC1)c1n[nH]cc1NC(=O)c1c(F)cccc1F	binding	competition with immobilised ligand	1 µM	100%
C[C@@H](c1ccc(-n2cnc3c(N)ncnc32)cc1)N1CCc2nn(C)c(Cc3ccccc3)c2C1=O	binding	competition with immobilised ligand	0.1 µM	100%
CN(C)c1nccc(-c2cnn3ncccc23)n1	binding		1 µM	100%
Cc1cc(NC(=O)c2cccc(S(F)(F)(F)(F)F)c2)cc(-n2ccn3nc(-c4cccnc4)cc23)c1	cell-free assay	competition with immobilised ligand	1 µM	100%
Nc1ncc2c(n1)-c1c([nH]c3ccc(C#CC4CC4)cc13)CCCC2	binding	competition with immobilised ligand	1 µM	92%
